Test results: ChEMBL document CHEMBL1142997 (J Med Chem, 2007)

target: T1, Hydroxycarboxylic acid receptor 3 (Homo sapiens, UniProt P49019); test: Activity at GPR109b in CHO cells assessed as inhibition of forskolin-induced cAMP generation; type: functional, cell-based
How it was run: (§1)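 Whole-cell adenylyl cyclase FlashPlate cAMP assay on a stable receptor clone (positive clones picked by anti-HA immunostaining). Each well held 50 000 cells, stimulated with 5 µM forskolin. Normalisation: forskolin-stimulated cAMP set at 100%, cAMP from cells without forskolin at 200%. Potency reported as EC50 with number of determinations (n).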

T1 sequence (P49019 whole entry): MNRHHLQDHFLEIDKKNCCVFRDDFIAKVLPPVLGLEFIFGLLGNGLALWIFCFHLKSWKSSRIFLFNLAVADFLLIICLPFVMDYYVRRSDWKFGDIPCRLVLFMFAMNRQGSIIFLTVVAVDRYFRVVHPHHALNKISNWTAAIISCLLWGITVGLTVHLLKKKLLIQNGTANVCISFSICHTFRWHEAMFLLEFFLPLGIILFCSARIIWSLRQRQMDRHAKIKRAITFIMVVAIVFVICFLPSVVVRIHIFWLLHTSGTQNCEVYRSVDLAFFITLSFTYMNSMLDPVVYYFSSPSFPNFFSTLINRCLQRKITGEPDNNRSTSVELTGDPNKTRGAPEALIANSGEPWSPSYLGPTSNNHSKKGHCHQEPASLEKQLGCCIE

SMILES	EC50
CC1(c2cc(F)cc(F)c2)OC(C(=O)O)=CC1=O (stereo not given)	33 µM (agonist)
CC1(c2cccc(Cl)c2)OC(C(=O)O)=CC1=O (stereo not given)	22 µM (agonist)
CC1(c2cccc(Br)c2)OC(C(=O)O)=CC1=O (single isomer, unassigned; (+))	14 µM (agonist)
Cc1cc(C2(C)OC(C(=O)O)=CC2=O)cs1 (stereo in doubt; (-)-5aj)	5 µM (agonist)
CC1(C2=CCCC2)OC(C(=O)O)=CC1=O (stereo not given)	5.1 µM (agonist)
CC1(c2cccc(C(F)(F)F)c2)OC(C(=O)O)=CC1=O (stereo not given)	12.6 µM (agonist)
CC1(c2ccc(Cl)s2)OC(C(=O)O)=CC1=O (stereo not given)	3.7 µM (agonist)
CC1(c2c(F)cccc2F)OC(C(=O)O)=CC1=O (stereo not given)	36 µM (agonist)
CC1(c2cccc(I)c2)OC(C(=O)O)=CC1=O (stereo not given)	5.1 µM (agonist)
Cc1csc(C2(C)OC(C(=O)O)=CC2=O)c1 (stereo not given)	1.8 µM (agonist)
CC1(c2ccc(F)cc2)OC(C(=O)O)=CC1=O (stereo not given)	9.9 µM (agonist)
Cc1sc(C2(C)OC(C(=O)O)=CC2=O)cc1Br (stereo not given)	10.4 µM (agonist)
CC1(c2cc(Br)cs2)OC(C(=O)O)=CC1=O (stereo not given)	4.1 µM (agonist)
CC1(c2csc(Br)c2)OC(C(=O)O)=CC1=O (stereo in doubt; (+)-5ai)	0.37 µM (agonist)
CC1(c2csc(Br)c2)OC(C(=O)O)=CC1=O (stereo in doubt; 5ai)	1.5 µM (agonist)
CC1(c2ccc(F)c(F)c2)OC(C(=O)O)=CC1=O (stereo not given)	19 µM (agonist)
CC1(c2ccsc2)OC(C(=O)O)=CC1=O (stereo not given)	4.2 µM (agonist)
Cc1cc(C2(C)OC(C(=O)O)=CC2=O)cs1 (single isomer, unassigned; (+))	0.18 µM (agonist)
Cc1ccc(C2(C)OC(C(=O)O)=CC2=O)s1 (stereo not given)	0.27 µM (agonist)

Second part, the compound after the results:

EC50	SMILES
3 µM (agonist)	CC1(c2ccccc2)OC(C(=O)O)=CC1=O (stereo in doubt; (+)-5a) [ACIFRAN]
0.18 µM (agonist)	Cc1cc(C2(C)OC(C(=O)O)=CC2=O)cs1 (stereo in doubt; 5aj)
16 µM (agonist)	CC1(c2csc(Cl)c2)OC(C(=O)O)=CC1=O (stereo in doubt; (-)-5ah)
1.7 µM (agonist)	CC1(c2csc(Cl)c2)OC(C(=O)O)=CC1=O (stereo in doubt; 5ah)
0.69 µM (agonist)	CC1(c2csc(Cl)c2)OC(C(=O)O)=CC1=O (single isomer, unassigned; (+))
4.8 µM (agonist)	CCC1(c2ccccc2)OC(C(=O)O)=CC1=O (stereo not given)
6.2 µM (agonist)	CCc1cccc(C2(C)OC(C(=O)O)=CC2=O)c1 (stereo not given)
24 µM (agonist)	CC1(c2ccc(F)cc2F)OC(C(=O)O)=CC1=O (stereo not given)
4.9 µM (agonist)	CC1(c2cccc(Br)c2)OC(C(=O)O)=CC1=O (stereo in doubt; 5u)
4.2 µM (agonist)	CC1(c2ccccc2)OC(C(=O)O)=CC1=O (stereo in doubt; 5a) [ACIFRAN]

target: T1, Hydroxycarboxylic acid receptor 3; test: Activity at GPR109b in CHO cells assessed as inhibition of forskolin-induced cAMP generation upto 100 uM; type: functional, cell-based; parameters: scale not given: the % may be the effect or the level left; how it was run: as §1

SMILES	Activity [%]
COc1cccc(C2(C)OC(C(=O)O)=CC2=O)c1 (stereo not given)	< 50
CC1(c2cccnc2)OC(C(=O)O)=CC1=O (stereo not given)	< 50
Cc1cccc(C2(C)OC(C(=O)O)=CC2=O)c1 (stereo not given)	< 50
O=C(O)c1cccnc1	< 50
CC1(c2ccco2)OC(C(=O)O)=CC1=O (stereo not given)	< 50
CC1(c2cc(Cl)ccc2Cl)OC(C(=O)O)=CC1=O (stereo not given)	< 50

Now from value to compound:

Activity [%]	SMILES
< 50	CC1(c2ccncc2)OC(C(=O)O)=CC1=O (stereo not given)
< 50	O=C(O)C1=CC(=O)C2(CCc3ccccc32)O1 (stereo not given)
< 50	Cc1cnc(C(=O)O)c[n+]1[O-]
< 50	CC1(c2ccccc2)OC(C(=O)O)=CC1=O (single isomer, unassigned; (-))

species on record: Homo sapiens; test: Selectivity for GPR109a over GPR109b; type: functional
How it was run: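 Whole-cell cAMP (adenylyl cyclase activation) FlashPlate assay on stable clones expressing GPR109a or GPR109b; clones picked by anti-HA immunostaining. Each clone was optimized separately, using 50 000 cells per well and 5 µM forskolin stimulation. Forskolin-stimulated cAMP was set as 100% and unstimulated cAMP as 200%. Agonist EC50 was measured at each receptor.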

SMILES	Selectivity ratio
CC1(c2ccccc2)OC(C(=O)O)=CC1=O (stereo in doubt; 5a)	3
